Values after ≈ are worked out from the molar mass of the structure shown. Values belong to the compound of their own block, whether it stands above or below them. Active and inactive are the calls of the source. The calls are words filed in the database; no cut-off is given here.
What was measured:
Mus musculus [1] = species: Mus musculus; assay: Compound was evaluated for the induction of cytotoxic macrophages at concentration of 0.01 ug/mL; type: functional
In short: (§1)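 Peptone-elicited peritoneal macrophages were taken from C3Heb/FeJ mice (6–8 weeks) 3 days after ip peptone broth. About 4 × 10^5 cells per well were made adherent (90 min) and washed. Compound (3 mg/mL Me2SO stock, diluted in RPMI-1640 + 20% FCS) was added with 4 × 10^4 P815 mastocytoma cells, about 10:1 macrophage:target, at 37 °C, 5% CO2. After 48 h, nonadherent cells were counted by trypan blue. % cytotoxicity = (A−B)/A × 100, corrected for direct drug toxicity on targets. Mean of three experiments.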

Mus musculus [2] = species: Mus musculus; assay: Compound was evaluated for the induction of cytotoxic macrophages at concentration of 1 ug/mL; type: functional; in short: as §1
Mus musculus [3] = species: Mus musculus; assay: Compound was evaluated for the induction of cytotoxic macrophages at concentration of 0.1 ug/mL; type: functional; in short: as §1
CCRF-CEM = assay: In vitro inhibition of CCRF-CEM cell proliferation; type: functional, cell-based; settings: Homo sapiens
In short: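 Human leukaemia CCRF-CEM cells were grown in RPMI 1640 with 10% dialysed FBS, 16 mM HEPES and 8 mM MOPS, at 4.8 × 10^4 cells per well, in duplicate with several concentrations. Compounds came from a 4 mg/mL Me2SO (or ethanol) stock. After 72 h of continuous exposure (5% CO2), cells were counted on a Coulter counter. IC50 was read from dose–response curves against untreated controls.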

X5563 [4] = assay: Compound was tested in vivo for inhibition of tumor growth of X5,563 myeloma at dose of 70 mg/kg; Number of toxic deaths over total number of mice per group (T/C), 9/10; type: functional; settings: Mus musculus
X5563 [5] = assay: Compound was tested in vivo for inhibition of tumor growth of X5,563 myeloma at dose of 50 mg/kg; Number of toxic deaths over total number of mice per group (T/C), 1/10; type: functional; settings: Mus musculus
X5563 [6] = assay: Compound was tested in vivo for inhibition of tumor growth of X5,563 myeloma at dose of 25 mg/kg; Number of toxic deaths over total number of mice per group (T/C), 1/10; type: functional; settings: Mus musculus
6C3HED = assay: Compound was evaluated for the antitumor activity against 6C3HED lymphosarcoma for ip administration and daily x 8 schedule; Number of toxic deaths over total number of mice per group (T/C), 0/10 at dose of 35 mg/kg; type: functional; settings: Mus musculus, route intraperitoneal
AC755 = assay: Compound was evaluated for the antitumor activity against AC755 breast carcinoma for ip administration and daily x 10 schedule; Number of toxic deaths over total number of mice per group (T/C), 1/7 at dose of 25 mg/kg; type: functional; settings: Mus musculus, route intraperitoneal
M-5 = assay: Compound was evaluated for the antitumor activity against M-5 ovarian carcinoma for ip administration and daily x 10; % day delay schedule.; type: functional, Mus musculus
[7] = Compound was evaluated for the antitumor activity against X5563 plasma cell myeloma for ip administration and days x10; Number of toxic deaths over total number of mice per group (T/C), 0/10 at dose of 25 mg/kg; type: functional; settings: Mus musculus, route intraperitoneal
C3H = assay: Compound was evaluated for the antitumor activity against C3H mammary carcinoma for ip administration and daily x 10 schedule; Number of toxic deaths over total number of mice per group (T/C), 1/10 at dose of 25 mg/kg; type: functional; settings: Mus musculus, route intraperitoneal
[8] = Compound was evaluated for the antitumor activity against X5563 plasma cell myeloma for iv administration and days 4,8,12; Number of toxic deaths over total number of mice per group (T/C), 1/10 at dose of 50 mg/kg; type: functional; settings: Mus musculus
B16 = assay: Compound was evaluated for the antitumor activity against B-16 melanoma; Inactive; type: functional, cell-based; settings: Mus musculus
C6 = assay: Compound was evaluated for the antitumor activity against C-6 colon for ip administration and daily x 10; 5-day delay schedule; Number of toxic deaths over total number of mice per group (T/C), 1/10 at dose of 17 mg/kg; type: functional; settings: Mus musculus, 120 h, route intraperitoneal
X5563 [9] = assay: Compound was tested in vivo for inhibition of tumor growth of X5,563 myeloma at dose of 35 mg/kg; Number of toxic deaths over total number of mice per group (T/C), 4/10; type: functional; settings: Mus musculus
[10] = Compound was evaluated for the antitumor activity against X5563 plasma cell myeloma for po administration and daily x 10 schedule; Number of toxic deaths over total number of mice per group (T/C), 0/10 at dose of 50 mg/kg; type: functional; settings: Mus musculus
C-6 colon (Mus musculus) = assay: Compound was evaluated for the antitumor activity against C-6 colon for ip administration and days 4,8,12; Number of toxic deaths over total number of mice per group (T/C), 1/10 at dose of 50 mg/kg
P388 = assay: Compound was evaluated for the antitumor activity against P-388 leukemia; Inactive; type: functional, cell-based; settings: Mus musculus
In short: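 P-388 leukaemia: DBA/2 mice were inoculated ip with 1 × 10^6 cells. Compounds were suspended in 2.5% Emulphor in 0.9% saline and given as indicated. Mean life span of treated groups was compared with controls.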

X5563 [11] = assay: Compound was tested in vivo for inhibition of tumor growth of X5,563 myeloma at dose of 17 mg/kg; Number of toxic deaths over total number of mice per group (T/C), 0/10; type: functional; settings: Mus musculus
X5563 [12] = assay: Compound was tested in vivo for inhibition of tumor growth of X5,563 myeloma at dose of 5 mg/kg; Number of toxic deaths over total number of mice per group (T/C), 4/10; type: functional; settings: Mus musculus
X5563 [13] = assay: Compound was tested in vivo for inhibition of tumor growth of X5,563 myeloma at dose of 35 mg/kg; Number of toxic deaths over total number of mice per group (T/C), 2/9; type: functional; settings: Mus musculus
X5563 [14] = assay: Compound was tested in vivo for inhibition of tumor growth of X5,563 myeloma at dose of 17 mg/kg; Number of toxic deaths over total number of mice per group (T/C), 1/10; type: functional; settings: Mus musculus
X5563 [15] = assay: Compound was tested in vivo for inhibition of tumor growth of X5,563 myeloma at dose of 25 mg/kg; Number of toxic deaths over total number of mice per group (T/C), 0/10; type: functional; settings: Mus musculus
X5563 [16] = assay: Compound was tested in vivo for inhibition of tumor growth of X5,563 myeloma at dose of 25 mg/kg; Number of toxic deaths over total number of mice per group (T/C), 2/10; type: functional; settings: Mus musculus
X5563 [17] = assay: Compound was tested in vivo for inhibition of tumor growth of X5,563 myeloma at dose of 17 mg/kg; Number of toxic deaths over total number of mice per group (T/C), 3/10; type: functional; settings: Mus musculus
X5563 [18] = assay: Compound was tested in vivo for inhibition of tumor growth of X5,563 myeloma at dose of 70 mg/kg; Number of toxic deaths over total number of mice per group (T/C), 2/10; type: functional; settings: Mus musculus
X5563 [19] = assay: Compound was tested in vivo for inhibition of tumor growth of X5,563 myeloma at dose of 25 mg/kg; Number of toxic deaths over total number of mice per group (T/C), 0/9; type: functional; settings: Mus musculus
X5563 [20] = assay: Compound was tested in vivo for inhibition of tumor growth of X5,563 myeloma at dose of 35 mg/kg; Number of toxic deaths over total number of mice per group (T/C), 0/9; type: functional; settings: Mus musculus
[21] = Compound was tested in vivo for inhibition of tumor growth of X5,563 myeloma at dose of 35 mg/kg; Number of toxic deaths over total number of mice per group (T/C), 3/10; type: functional; settings: Mus musculus, X5563
X5563 [22] = assay: Compound was tested in vivo for inhibition of tumor growth of X5,563 myeloma at dose of 50 mg/kg; Number of toxic deaths over total number of mice per group (T/C), 9/10; type: functional; settings: Mus musculus

SMILES: CCCCCCCCCCCCCCCCCCCCCCCC(COP(=O)([O-])OCC[N+](C)(C)C)OCC (centres undefined)
- Macrophage cytotoxicity (Mus musculus [1]): 0%
- Macrophage cytotoxicity (Mus musculus [2]): 0%
- Macrophage cytotoxicity (Mus musculus [3]): 2%

SMILES: CCCCCCCC/C=C\CCCCCCCC(COP(=O)([O-])OCC[N+](C)(C)C)OCC (centres undefined)
- IC50 (CCRF-CEM): 1.6 µg/mL (≈ 3.25 µM)
- inhibition in vivo at 70 mg/kg (X5563 [4]): 67%
- inhibition in vivo at 50 mg/kg (X5563 [5]): 47%

SMILES: CCCCCCCCCCCCCCCCCCC(COP(=O)([O-])OCC[N+](C)(C)C)OCC (centres undefined)
- IC50 (CCRF-CEM): 0.8 µg/mL (≈ 1.58 µM)
- inhibition in vivo at 25 mg/kg (X5563 [6]): 80%
- inhibition in vivo at 35 mg/kg (6C3HED): 85%
- inhibition in vivo at 25 mg/kg (AC755): 42%
- Inhibition (M-5): 22%
- Macrophage cytotoxicity (Mus musculus [1]): 1%
- inhibition in vivo at 25 mg/kg [7]: 77%
- inhibition in vivo at 25 mg/kg (C3H): 37%
- inhibition in vivo at 50 mg/kg [8]: 43%
- inhibition (B16): inactive
- inhibition in vivo at 17 mg/kg (C6): 56%
- Macrophage cytotoxicity (Mus musculus [2]): 29%
- inhibition in vivo at 35 mg/kg (X5563 [9]): 95%
- inhibition in vivo at 50 mg/kg [10]: 56%
- inhibition in vivo at 50 mg/kg (C-6 colon (Mus musculus)): 31%
- inhibition (P388): inactive
- Macrophage cytotoxicity (Mus musculus [3]): 37%
- inhibition in vivo at 17 mg/kg (X5563 [11]): 65%

SMILES: CCCCCCCCCCCCCCCCOC[C@H](COP(=O)([O-])OCC[N+](C)(C)C)OCC
- IC50 (CCRF-CEM): 2.9 µg/mL (≈ 5.69 µM)
- Macrophage cytotoxicity (Mus musculus [1]): 4%
- Macrophage cytotoxicity (Mus musculus [2]): 31%
- inhibition in vivo at 5 mg/kg (X5563 [12]): 18%
- Macrophage cytotoxicity (Mus musculus [3]): 5%

- IC50 (CCRF-CEM): > 20 µg/mL
SMILES: CCCCCCCCCCCCCCCCCC[C@@H](O)COP(=O)([O-])OCC[N+](C)(C)C

SMILES: CCCCCCCCCCC(COP(=O)([O-])OCC[N+](C)(C)C)OCC (centres undefined)
- inhibition in vivo at 35 mg/kg (X5563 [13]): 45%
- IC50 (CCRF-CEM): 55 µg/mL (≈ 139 µM)
- Macrophage cytotoxicity (Mus musculus [1]): 1%
- inhibition in vivo at 17 mg/kg (X5563 [14]): 41%
- Macrophage cytotoxicity (Mus musculus [2]): 32%
- inhibition in vivo at 25 mg/kg (X5563 [15]): 39%
- Macrophage cytotoxicity (Mus musculus [3]): 2%

SMILES: CCCCCCCCCCCCCCC(COP(=O)([O-])OCC[N+](C)(C)C)OCC (centres undefined)
- IC50 (CCRF-CEM): 5.4 µg/mL (≈ 12 µM)
- inhibition in vivo at 25 mg/kg (X5563 [16]): 17%
- inhibition in vivo at 35 mg/kg (X5563 [9]): 80%
- inhibition in vivo at 17 mg/kg (X5563 [17]): 7%

- IC50 (CCRF-CEM): 1.5 µg/mL (≈ 3.04 µM)
SMILES: CCCCCCCCCCCCCCCCCCC(COP(=O)([O-])OCC[N+](C)(C)C)OC (centres undefined)

SMILES: CCCCC/C=C\C/C=C\CCCCCCCC(COP(=O)([O-])OCC[N+](C)(C)C)OCC (centres undefined)
- IC50 (CCRF-CEM): 6 µg/mL (≈ 12.3 µM)
- inhibition in vivo at 70 mg/kg (X5563 [18]): 31%

SMILES: CCCCCCC(COP(=O)([O-])OCC[N+](C)(C)C)OCC (centres undefined)
- IC50 (CCRF-CEM): > 200 µg/mL
- Macrophage cytotoxicity (Mus musculus [1]): 0%
- inhibition in vivo at 25 mg/kg (X5563 [19]): 16%
- Macrophage cytotoxicity (Mus musculus [2]): 0%
- Macrophage cytotoxicity (Mus musculus [3]): 0%
- inhibition in vivo at 35 mg/kg (X5563 [20]): 17%
- inhibition in vivo at 17 mg/kg (X5563 [11]): 17%

SMILES: CCCCCCCCCCCCCCCCCC[C@H](COP(=O)([O-])OCC[N+](C)(C)C)OC(C)=O
- IC50 (CCRF-CEM): 0.9 µg/mL (≈ 1.73 µM)
- Macrophage cytotoxicity (Mus musculus [1]): 0%
- Macrophage cytotoxicity (Mus musculus [2]): 23%
- inhibition in vivo at 25 mg/kg (X5563 [16]): 39%
- inhibition in vivo at 35 mg/kg [21]: 68%
- inhibition in vivo at 50 mg/kg (X5563 [22]): 100%
- Macrophage cytotoxicity (Mus musculus [3]): 0%
- inhibition in vivo at 17 mg/kg (X5563 [11]): 57%

Source: ChEMBL document CHEMBL1123384, “Studies of the antitumor activity of (2-alkoxyalkyl)- and (2-alkoxyalkenyl)phosphocholines” (J Med Chem, 1986)
